In the library only some 2.3% were active in any assay of this set; here they are far more common.
TRPC4 block: inhibitors of mouse TRPC4 channel; HEK293 TRPC4beta/mu-opioid, DAMGO-evoked Fluo4 calcium flux; active compounds read low; B-score at 10 µM; hit rate 0.39% among 300,000;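 active = B-score over 3 SD under the library average, no early fluorescence shift, positive overall ratio signal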
Target sequence (Q9QUQ5 whole entry, looked up): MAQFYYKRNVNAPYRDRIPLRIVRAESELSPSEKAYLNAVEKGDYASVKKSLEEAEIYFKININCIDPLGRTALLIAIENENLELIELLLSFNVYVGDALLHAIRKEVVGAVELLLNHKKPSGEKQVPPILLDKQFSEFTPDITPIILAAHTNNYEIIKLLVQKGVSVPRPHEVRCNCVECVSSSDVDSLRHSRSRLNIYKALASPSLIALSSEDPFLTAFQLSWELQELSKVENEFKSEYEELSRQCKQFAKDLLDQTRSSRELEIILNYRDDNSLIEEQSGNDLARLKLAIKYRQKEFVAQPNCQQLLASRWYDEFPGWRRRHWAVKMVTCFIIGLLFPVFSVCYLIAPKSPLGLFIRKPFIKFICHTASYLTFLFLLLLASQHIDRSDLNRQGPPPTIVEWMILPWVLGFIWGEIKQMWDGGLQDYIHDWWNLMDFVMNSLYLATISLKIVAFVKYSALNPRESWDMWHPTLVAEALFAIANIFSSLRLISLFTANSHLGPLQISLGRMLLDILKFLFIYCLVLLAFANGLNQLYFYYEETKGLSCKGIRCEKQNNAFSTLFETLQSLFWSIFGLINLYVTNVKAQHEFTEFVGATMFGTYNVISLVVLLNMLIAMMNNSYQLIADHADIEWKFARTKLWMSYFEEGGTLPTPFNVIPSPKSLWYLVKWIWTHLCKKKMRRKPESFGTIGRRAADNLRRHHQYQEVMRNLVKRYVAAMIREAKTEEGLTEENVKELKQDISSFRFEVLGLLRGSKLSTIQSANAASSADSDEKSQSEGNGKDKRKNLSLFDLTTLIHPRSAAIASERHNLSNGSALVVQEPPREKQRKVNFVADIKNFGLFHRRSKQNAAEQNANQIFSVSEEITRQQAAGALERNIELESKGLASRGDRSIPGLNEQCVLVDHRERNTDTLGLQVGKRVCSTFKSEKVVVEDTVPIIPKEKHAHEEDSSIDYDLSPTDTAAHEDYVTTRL
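Assay system: Stable TRPC4beta/mu-opioid receptor HEK293 cells | Reagent: DAMGO in two steps, submaximal then maximal | Compound dosing: Single concentration per test compound | Signal: Fluo4 Ca2+ flux fluorescence | Evaluation: Per-well B score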
TRPC4 agonist: TRPC4 (mouse) channel activation; hit rate 0.49% among 310,000; Q9QUQ5; B-score at 10 µM; HEK293 TRPC4beta/mu-opioid, Fluo4 calcium fluorescence; active compounds read high;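 active = B-score above 5 SD of library B-scores, and initial fluorescence ratio not above library mean plus 5 SD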;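 also: positive B-score marks a calcium rise read as TRPC4 activation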
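System – HEK293 cells stably co-expressing mouse TRPC4beta and mu-opioid receptor · Signal – Fluo4 calcium-sensitive dye fluorescence, kinetic, 1 Hz baseline · Benchmarks – buffer (low) and maximal DAMGO (high) · Read-out – B score of integrated fluorescence ratio per well · Incubation – dye loading 45 min room temperature, 110 s kinetic read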
TRPC6 act: activators of mouse TRPC6 channel; hit rate 0.13% among 310,000; HEK293-TRPC6 membrane potential dye fluorescence; active compounds read high; Q61143; B-score at 10 µM;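 active = B-score of the integrated fluorescence ratio above library mean plus 3 SD, and starting fluorescence ratio within library mean plus 5 SD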;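 also: higher score means more depolarization so channel activation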
TRPC6 inh: inhibitors of mouse TRPC6 channel. Q61143. HEK293-TRPC6, membrane potential dye, ACh-evoked depolarization; active compounds read low. B-score at 10 µM. hit rate 1.1% among 310,000;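 active = B-score under library mean minus 3 SD, initial fluorescence not abnormally high, positive integrated signal ratio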;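 also: B-score derived from integrated fluorescence ratio over the kinetic read; more negative B-score means stronger inhibition of depolarization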
TRPC4 PAM: allosterically enhances the mouse TRPC4 cation channel; HEK293 TRPC4beta/mu-opioid, DAMGO EC20, Fluo-4 Ca2+ flux; active compounds read high; hit rate 0.42% among 310,000; B-score at 10 µM;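 active = B-score of calcium response area above 5 SD of library B-scores, with initial fluorescence ratio within 5 SD of library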
TRPC4 sel inh 2: mouse TRPC4 off-target activity of TRPC6 inhibitors, second screen; HEK293 TRPC4/MOR, membrane potential dye fluorescence; channel activated by saturating DAMGO dose; shares compounds with TRPC6 inh; hit rate 42% among 920; inhibition, % at 10 µM;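 active = compounds whose fluorescence signal differed from control wells by over 3 SD, either direction, in both duplicate plates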
TRPC4 spec: tests whether TRPC6 inhibitors also affect mouse TRPC4; shares compounds with TRPC6 inh; activity change, negative = inhibition, % at 10 µM; hit rate 61% among 920; HEK293 TRPC4/mu-opioid, membrane potential fluorescence;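 active = rise or fall in signal beyond 3 SD of buffer-only wells in both replicate plates, either sign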;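 also: integrated kinetic ratio of fluorescence range over baseline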
HEK293 MPD ctr 2-1: parental HEK293 nonspecific activity of TRPC6 inhibitors, second screen; shares compounds with TRPC6 inh; parental HEK293 membrane potential dye fluorescence; maximal acetylcholine challenge after compound addition; signal change vs control, % at 10 µM; hit rate 31% among 920;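 active = membrane potential signal moving either way by over 3 SD of the maximum-effect control, in both duplicate plates, meaning non-specific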
HEK293 MPD ctr-1: parental HEK293 nonspecific activity of TRPC6 inhibitors | AID 2780 | shares compounds with TRPC6 inh | membrane potential signal change, % at 10 µM | parental HEK293 membrane potential dye fluorescence | hit rate 60% among 920;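 active = membrane potential signal shifting up or down by more than 3 SD of buffer-only wells, on both duplicate plates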
HEK293 MPD ctr-2: parental HEK293 nonspecific activity of TRPC6 modulators; AID 488924; shares compounds with TRPC6 inh; membrane potential dye fluorescence; hit rate 51% among 2,400; membrane potential signal change, % at 10 µM;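 active = membrane potential signal moves up or down beyond 5 SD from buffer-only wells, on both duplicate plates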
HEK293 MPD ctr 2-2: parental HEK293 nonspecific activity of TRPC6 modulators, second screen | membrane potential dye fluorescence; after compound, maximal acetylcholine stimulation | shares compounds with TRPC6 inh | AID 488926 | hit rate 14% among 2,400 | inhibition, % at 10 µM;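 active = membrane potential signal drops by more than 5 SD from the mean control signal, in both duplicate plates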
TRPC4/MOR mod: mouse TRPC4 off-target activity of TRPC6 modulators | HEK293 TRPC4/mu-opioid, membrane potential fluorescence | hit rate 69% among 2,400 | shares compounds with TRPC6 inh | percent change from control (negative = decrease, positive = increase), % at 10 µM | AID 488927;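 active = membrane potential signal moved up or down beyond 5 SD of buffer control wells, in both duplicate plates, actives on both sides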
TRPC4 ctr inh 2: second selectivity test of TRPC6 modulators against mouse TRPC4; HEK293 TRPC4/mu-opioid, membrane potential dye fluorescence; stimulated with maximal-effect DAMGO; AID 488928; inhibition, % at 10 µM; shares compounds with TRPC6 inh; hit rate 55% among 2,400;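 active = drop in membrane potential signal beyond 5 SD of the control wells in both duplicate plates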;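 also: TRPC4 counter screen for TRPC6 hits run under conditions tuned for TRPC6 not TRPC4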
TRPC6 block conf: confirmation of mouse TRPC6 inhibitors | AID 488960 | shares compounds with TRPC6 inh | inhibition, % at 10 µM | hit rate 43% among 3,300 | HEK293-TRPC6, membrane potential dye, ACh-evoked depolarization;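 active = fluorescence ratio falls more than 5 SD below the full-stimulation control mean, in both duplicate runs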;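 also: integrated fluorescence ratio of peak minus minimum over baseline after agonist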
TRPC6 act conf: confirmation of mouse TRPC6 activators; shares compounds with TRPC6 inh; HEK293-TRPC6 membrane potential dye fluorescence, FDSS; activation, % at 10 µM; hit rate 11% among 2,800;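 active = ratio signal rise beyond 5 SD above unstimulated control wells' mean, seen in both duplicate runs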
Hits are given with their value; n = inactive; x = not tested or not shown; + = active, no number.

SMILES | TRPC4 block | TRPC4 agonist | TRPC6 act | TRPC6 inh | TRPC4 PAM | TRPC6 block conf | TRPC6 act conf | others
O=[N+]([O-])c1cc(-c2ccc([As](=O)(O)O)cc2)ccc1[As](=O)(O)O | n | n | n | n | n | x | x
CN1CCCN(c2ccc([N+](=O)[O-])nc2)CC1 | n | n | n | n | n | x | x
Cc1cccc(N2CCc3c2nc2ccccc2c3N)c1 | -7 | n | n | -13.7 | n | 81.0% | n | HEK293 MPD ctr-2=-192.0%;HEK293 MPD ctr 2-2=74.5%;TRPC4/MOR mod=-49.0%;TRPC4 ctr inh 2=97.5%
CN1CCc2nc(N)c(C#N)c(-c3ccccc3)c2C1 | n | n | n | n | n | x | x
CCN(CC)c1ccc(/C=C/[N+](=O)[O-])cc1 | n | 105 | 55.5 | n | n | x | 433.5% | HEK293 MPD ctr-2=+;HEK293 MPD ctr 2-2=+;TRPC4/MOR mod=386.0%;TRPC4 ctr inh 2=32.0%
CCN(CC)CCCOC(=O)C(OC(C)C)(c1ccccc1)c1ccccc1 | n | n | n | -9.05 | n | 57.0% | x | TRPC4 sel inh 2=65.5%;TRPC4 spec=39.5%;HEK293 MPD ctr 2-1=n;HEK293 MPD ctr-1=21.9%
O=CNc1ccc(OP(=O)(Oc2ccccc2)Oc2ccccc2)cc1 | n | n | n | n | n | x | x
O=[N+]([O-])c1ccccc1CNCCc1c[nH]c2ccccc12 | n | n | n | -5.55 | n | n | n | HEK293 MPD ctr-2=n;HEK293 MPD ctr 2-2=n;TRPC4/MOR mod=n;TRPC4 ctr inh 2=42.5%
CN1CC(C(=O)c2ccc(Cl)cc2)C(c2ccc(Cl)cc2Cl)C1 (stereo unspecified) | n | n | n | n | n | x | x

High-throughput results deposited in PubChem BioAssay by Johns Hopkins Ion Channel Center.
